Values after ≈ are worked out from the molar mass of the structure shown.
Legend:
Klebsiella pneumoniae [1] = assay: Antibacterial activity against Klebsiella pneumoniae D11750/08 after 48 hrs by broth microdilution method; format: functional; conditions: D11750/08, 48 h
Summary of the method: (§1)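 Broth microdilution following […], with twofold compound dilutions in Mueller-Hinton bouillon. Incubated 24 and 48 h at 35 °C in the dark in a humid atmosphere. MIC (IC80) was taken as ≥80% growth reduction versus control, read visually and photometrically.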

Mycobacterium avium [2] = assay: Antimycobacterial activity against multidrug-resistant Mycobacterium avium 330/88 after 21 days by micromethod; format: functional; conditions: 330/88, 504 h
Summary of the method: (§2)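 Micromethod in Sula semisynthetic medium, with compounds added as DMSO solutions at 1000, 500, 250, 125, 62, 32, 16, 8, 4, 2, 1, 0.5, 0.25. Inoculum dilutions: H37Rv 10^-3; M. avium 330/88 10^-5; M. kansasii 235/80 10^-4; M. kansasii 6509/96 10^-5. Incubated at 37 °C, read at 14 and 21 days, and at 7 days for M. kansasii. MIC was the lowest concentration inhibiting growth.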

Lichtheimia corymbifera [3] = assay: Antifungal activity against Absidia corymbifera 272 after 48 hrs by broth microdilution method; format: functional; conditions: Lichtheimia corymbifera, 272, 48 h
Staphylococcus aureus [4] = assay: Antibacterial activity against methicillin-resistant Staphylococcus aureus H5996/08 after 48 hrs by broth microdilution method; format: functional; conditions: H5996/08, 48 h; summary of the method: as §1
Lichtheimia corymbifera [5] = assay: Antifungal activity against Absidia corymbifera 272 after 24 hrs by broth microdilution method; format: functional; conditions: Lichtheimia corymbifera, 272, 24 h
Candida albicans [6] = assay: Antifungal activity against Candida albicans ATCC 44859 after 24 hrs by broth microdilution method; format: functional; conditions: ATCC 44859, 24 h
Candida tropicalis [7] = assay: Antifungal activity against Candida tropicalis 156 after 24 hrs by broth microdilution method; format: functional; conditions: Candida tropicalis, 156, 24 h
Staphylococcus aureus [8] = assay: Antibacterial activity against methicillin-resistant Staphylococcus aureus H5996/08 after 24 hrs by broth microdilution method; format: functional; conditions: H5996/08, 24 h; summary of the method: as §1
Escherichia coli [9] = assay: Antibacterial activity against Escherichia coli CCM 4517 after 48 hrs by broth microdilution method; format: functional; conditions: CCM 4517, 48 h; summary of the method: as §1
[10] = tested on: Mycobacterium tuberculosis; assay: Antimycobacterial activity against Mycobacterium tuberculosis H37Rv 331/88 after 14 days by micromethod; format: functional; conditions: H37Rv 331/88, 336 h; summary of the method: as §2
Klebsiella pneumoniae [11] = assay: Antibacterial activity against Klebsiella pneumoniae D11750/08 after 24 hrs by broth microdilution method; format: functional; conditions: D11750/08, 24 h; summary of the method: as §1
[12] = Selectivity index, ratio of IC50 for human PBMC to MIC for Mycobacterium tuberculosis H37Rv 331/88 after 14 days; format: functional
Summary of the method: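 SI = PBMC IC50 (MTT cytotoxicity) divided by the MIC against the named M. tuberculosis strain. MIC taken after 14 days of incubation at 37 °C by the micromethod.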

Nakaseomyces glabratus [13] = assay: Antifungal activity against Candida glabrata 20/I after 24 hrs by broth microdilution method; format: functional
[14] = tested on: Mycobacterium tuberculosis; assay: Antimycobacterial activity against Mycobacterium tuberculosis H37Rv 331/88 after 21 days by micromethod; format: functional; conditions: H37Rv 331/88, 504 h; summary of the method: as §2
[15] = tested on: Trichophyton mentagrophytes; assay: Antifungal activity against Trichophyton mentagrophytes after 48 hrs by broth microdilution method; format: functional
Escherichia coli [16] = assay: Antibacterial activity against Escherichia coli CCM 4517 after 24 hrs by broth microdilution method; format: functional; conditions: CCM 4517, 24 h; summary of the method: as §1
Mycobacterium kansasii [17] = assay: Antimycobacterial activity against Mycobacterium kansasii 6509/96 after 14 days by micromethod; format: functional; conditions: 6509/96, 336 h; summary of the method: as §2
Aspergillus fumigatus [18] = assay: Antifungal activity against Aspergillus fumigatus 231 after 24 hrs by broth microdilution method; format: functional; conditions: Aspergillus fumigatus, 231, 24 h
Candida tropicalis [19] = assay: Antifungal activity against Candida tropicalis 156 after 48 hrs by broth microdilution method; format: functional; conditions: Candida tropicalis, 156, 48 h
Mycobacterium kansasii [20] = assay: Antimycobacterial activity against Mycobacterium kansasii 6509/96 after 21 days by micromethod; format: functional; conditions: 6509/96, 504 h; summary of the method: as §2
Pichia kudriavzevii [21] = assay: Antifungal activity against Candida krusei E28 after 48 hrs by broth microdilution method; format: functional; conditions: E28, 48 h
Mycobacterium avium [22] = assay: Antimycobacterial activity against multidrug-resistant Mycobacterium avium 330/88 after 14 days by micromethod; format: functional; conditions: 330/88, 336 h; summary of the method: as §2
Nakaseomyces glabratus [23] = assay: Antifungal activity against Candida glabrata 20/I after 48 hrs by broth microdilution method; format: functional
PBMC = assay: Cytotoxicity against human PBMC after 24 hrs by MTT assay; format: cell-based
Summary of the method: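 Human peripheral blood mononuclear cells in RPMI-1640 with 10% fetal calf serum, 2 mM L-glutamine and gentamicin, 37 °C, 5% CO2. Seeded at 1.5–2.0 × 10⁵ cells/well. After 24 h, treated overnight in serum-free medium. Viability by MTT (2 mg/mL, 4 h); formazan dissolved in DMSO; OD540 minus OD620. Cytotoxicity % = [1 − OD treated/OD control] × 100; IC50 from dose-response curves. Four parallels, two independent experiments.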

Staphylococcus aureus [24] = assay: Antibacterial activity against Staphylococcus aureus CCM 4516/08 after 24 hrs by broth microdilution method; format: functional; conditions: CCM 4516/08, 24 h; summary of the method: as §1
[25] = tested on: Mycobacterium tuberculosis; assay: Antimycobacterial activity against drug-sensitive Mycobacterium tuberculosis; format: functional
[26] = tested on: Staphylococcus epidermidis; assay: Antibacterial activity against Staphylococcus epidermidis H6966/08 after 48 hrs by broth microdilution method; format: functional; conditions: H6966/08, 48 h; summary of the method: as §1
Enterococcus sp. [27] = assay: Antibacterial activity against Enterococcus sp. J14365/08 after 48 hrs by broth microdilution method; format: functional; conditions: J14365/08, 48 h; summary of the method: as §1
Trichosporon beigelii [28] = assay: Antifungal activity against Trichosporon beigelii 1188 after 24 hrs by broth microdilution method; format: functional; conditions: Trichosporon beigelii, 1188, 24 h
Staphylococcus aureus [29] = assay: Antibacterial activity against Staphylococcus aureus CCM 4516/08 after 48 hrs by broth microdilution method; format: functional; conditions: CCM 4516/08, 48 h; summary of the method: as §1
Mycobacterium kansasii [30] = assay: Antimycobacterial activity against Mycobacterium kansasii 235/80 after 14 days by micromethod; format: functional; conditions: 235/80, 336 h; summary of the method: as §2
Mycobacterium kansasii [31] = assay: Antimycobacterial activity against Mycobacterium kansasii 235/80 after 21 days by micromethod; format: functional; conditions: 235/80, 504 h; summary of the method: as §2
[32] = tested on: Staphylococcus epidermidis; assay: Antibacterial activity against Staphylococcus epidermidis H6966/08 after 24 hrs by broth microdilution method; format: functional; conditions: H6966/08, 24 h; summary of the method: as §1
Enterococcus sp. [33] = assay: Antibacterial activity against Enterococcus sp. J14365/08 after 24 hrs by broth microdilution method; format: functional; conditions: J14365/08, 24 h; summary of the method: as §1
Aspergillus fumigatus [34] = assay: Antifungal activity against Aspergillus fumigatus 231 after 48 hrs by broth microdilution method; format: functional; conditions: Aspergillus fumigatus, 231, 48 h
Candida albicans [35] = assay: Antifungal activity against Candida albicans ATCC 44859 after 48 hrs by broth microdilution method; format: functional; conditions: ATCC 44859, 48 h
Pichia kudriavzevii [36] = assay: Antifungal activity against Candida krusei E28 after 24 hrs by broth microdilution method; format: functional; conditions: E28, 24 h
[37] = tested on: Trichophyton mentagrophytes; assay: Antifungal activity against Trichophyton mentagrophytes after 24 hrs by broth microdilution method; format: functional
Mycobacterium avium [38] = assay: Antimycobacterial activity against Mycobacterium avium; format: functional
Trichosporon beigelii [39] = assay: Antifungal activity against Trichosporon beigelii 1188 after 48 hrs by broth microdilution method; format: functional; conditions: Trichosporon beigelii, 1188, 48 h
[40] = Lipophilicity, log P of the compound; format: physicochemical; conditions: octanol/water
Mycobacterium kansasii [41] = assay: Antimycobacterial activity against Mycobacterium kansasii 6509/96 after 7 days by micromethod; format: functional; conditions: 6509/96, 168 h; summary of the method: as §2
Mycobacterium kansasii [42] = assay: Antimycobacterial activity against Mycobacterium kansasii 235/80 after 7 days by micromethod; format: functional; conditions: 235/80, 168 h; summary of the method: as §2
Mycobacterium kansasii [43] = assay: Antimycobacterial activity against Mycobacterium kansasii; format: functional

SMILES: CC(=O)N[C@@H](Cc1ccccc1)C(=O)Oc1ccc(Cl)cc1C(=O)Nc1ccc(C(F)(F)F)cc1
- MIC (Klebsiella pneumoniae [1]): > 125 µM
- MIC (Mycobacterium avium [2]): 4 µM (≈ 2.02 µg/mL)
- MIC (Lichtheimia corymbifera [3]): > 125 µM
- MIC (Staphylococcus aureus [4]): 7.81 µM (≈ 3.94 µg/mL)
- MIC (Lichtheimia corymbifera [5]): > 125 µM
- MIC (Candida albicans [6]): > 125 µM
- MIC (Candida tropicalis [7]): > 125 µM
- MIC (Staphylococcus aureus [8]): 0.98 µM (≈ 0.495 µg/mL)
- MIC (Escherichia coli [9]): > 125 µM
- MIC [10]: 0.25 µM (≈ 0.126 µg/mL)
- MIC (Klebsiella pneumoniae [11]): > 125 µM
- Selectivity Index [12]: 48.8
- MIC (Nakaseomyces glabratus [13]): > 125 µM
- MIC [14]: 0.5 µM (≈ 0.252 µg/mL)
- MIC [15]: > 125 µM
- MIC (Escherichia coli [16]): > 125 µM
- MIC (Mycobacterium kansasii [17]): 2 µM (≈ 1.01 µg/mL)
- MIC (Aspergillus fumigatus [18]): 125 µM (≈ 63.1 µg/mL)
- MIC (Candida tropicalis [19]): > 125 µM
- MIC (Mycobacterium kansasii [20]): 2 µM (≈ 1.01 µg/mL)
- MIC (Pichia kudriavzevii [21]): > 125 µM
- MIC (Mycobacterium avium [22]): 4 µM (≈ 2.02 µg/mL)
- MIC (Nakaseomyces glabratus [23]): > 125 µM
- IC50 (PBMC): 12.2 µM
- MIC (Staphylococcus aureus [24]): 0.98 µM (≈ 0.495 µg/mL)
- MIC [25]: 1 µM (≈ 0.505 µg/mL)
- MIC [26]: 3.9 µM (≈ 1.97 µg/mL)
- MIC (Enterococcus sp. [27]): > 125 µM
- MIC (Trichosporon beigelii [28]): 125 µM (≈ 63.1 µg/mL)
- MIC (Staphylococcus aureus [29]): 1.95 µM (≈ 0.985 µg/mL)
- MIC (Mycobacterium kansasii [30]): 1 µM (≈ 0.505 µg/mL)
- MIC (Mycobacterium kansasii [31]): 2 µM (≈ 1.01 µg/mL)
- MIC [32]: 0.98 µM (≈ 0.495 µg/mL)
- MIC (Enterococcus sp. [33]): 31.2 µM (≈ 15.8 µg/mL)
- MIC (Aspergillus fumigatus [34]): > 125 µM
- MIC (Candida albicans [35]): > 125 µM
- MIC (Pichia kudriavzevii [36]): 125 µM (≈ 63.1 µg/mL)
- MIC [37]: 62.5 µM (≈ 31.6 µg/mL)
- MIC (Mycobacterium avium [38]): 1 µM (≈ 0.505 µg/mL)
- MIC (Trichosporon beigelii [39]): > 125 µM
- logP [40]: 4.92
- MIC (Mycobacterium kansasii [41]): 1 µM (≈ 0.505 µg/mL)
- MIC (Mycobacterium kansasii [42]): 0.5 µM (≈ 0.252 µg/mL)
- MIC (Mycobacterium kansasii [43]): 1 µM (≈ 0.505 µg/mL)

SMILES: CC(=O)N[C@@H](Cc1ccccc1)C(=O)Oc1ccc(Cl)cc1C(=O)Nc1ccc(Cl)c(Cl)c1
- MIC (Mycobacterium avium [2]): 8 µM (≈ 4.05 µg/mL)
- MIC [10]: 0.5 µM (≈ 0.253 µg/mL)
- Selectivity Index [12]: 88
- MIC [14]: 1 µM (≈ 0.506 µg/mL)
- MIC (Mycobacterium kansasii [17]): 2 µM (≈ 1.01 µg/mL)
- MIC (Mycobacterium kansasii [20]): 4 µM (≈ 2.02 µg/mL)
- MIC (Mycobacterium avium [22]): 8 µM (≈ 4.05 µg/mL)
- IC50 (PBMC): 44 µM
- MIC [25]: 1 µM (≈ 0.506 µg/mL)
- MIC (Mycobacterium kansasii [30]): 2 µM (≈ 1.01 µg/mL)
- MIC (Mycobacterium kansasii [31]): 4 µM (≈ 2.02 µg/mL)
- MIC (Mycobacterium avium [38]): 1 µM (≈ 0.506 µg/mL)
- logP [40]: 5.12
- MIC (Mycobacterium kansasii [41]): 1 µM (≈ 0.506 µg/mL)
- MIC (Mycobacterium kansasii [42]): 1 µM (≈ 0.506 µg/mL)
- MIC (Mycobacterium kansasii [43]): 1 µM (≈ 0.506 µg/mL)

From ChEMBL document CHEMBL1629494, “New amino acid esters of salicylanilides active against MDR-TB and other microbes” (Eur J Med Chem, 2010)
